Data published in ChEMBL document CHEMBL4428062, “Human Toll-like Receptor (TLR) 8-Specific Agonistic Activity in Substituted Pyrimidine-2,4-diamines” (J Med Chem, 2016).
Active and inactive are the calls of the source. No cut-off for these calls is given here.

What follows are compounds tested against T1, Toll-like receptor 8 (Homo sapiens, UniProt Q9NR97) (assay: Agonist activity at TLR8 in human PBMC assessed as increase in TNF-alpha production after 16 hrs by immunoassay).
T1 sequence (Q9NR97 whole entry): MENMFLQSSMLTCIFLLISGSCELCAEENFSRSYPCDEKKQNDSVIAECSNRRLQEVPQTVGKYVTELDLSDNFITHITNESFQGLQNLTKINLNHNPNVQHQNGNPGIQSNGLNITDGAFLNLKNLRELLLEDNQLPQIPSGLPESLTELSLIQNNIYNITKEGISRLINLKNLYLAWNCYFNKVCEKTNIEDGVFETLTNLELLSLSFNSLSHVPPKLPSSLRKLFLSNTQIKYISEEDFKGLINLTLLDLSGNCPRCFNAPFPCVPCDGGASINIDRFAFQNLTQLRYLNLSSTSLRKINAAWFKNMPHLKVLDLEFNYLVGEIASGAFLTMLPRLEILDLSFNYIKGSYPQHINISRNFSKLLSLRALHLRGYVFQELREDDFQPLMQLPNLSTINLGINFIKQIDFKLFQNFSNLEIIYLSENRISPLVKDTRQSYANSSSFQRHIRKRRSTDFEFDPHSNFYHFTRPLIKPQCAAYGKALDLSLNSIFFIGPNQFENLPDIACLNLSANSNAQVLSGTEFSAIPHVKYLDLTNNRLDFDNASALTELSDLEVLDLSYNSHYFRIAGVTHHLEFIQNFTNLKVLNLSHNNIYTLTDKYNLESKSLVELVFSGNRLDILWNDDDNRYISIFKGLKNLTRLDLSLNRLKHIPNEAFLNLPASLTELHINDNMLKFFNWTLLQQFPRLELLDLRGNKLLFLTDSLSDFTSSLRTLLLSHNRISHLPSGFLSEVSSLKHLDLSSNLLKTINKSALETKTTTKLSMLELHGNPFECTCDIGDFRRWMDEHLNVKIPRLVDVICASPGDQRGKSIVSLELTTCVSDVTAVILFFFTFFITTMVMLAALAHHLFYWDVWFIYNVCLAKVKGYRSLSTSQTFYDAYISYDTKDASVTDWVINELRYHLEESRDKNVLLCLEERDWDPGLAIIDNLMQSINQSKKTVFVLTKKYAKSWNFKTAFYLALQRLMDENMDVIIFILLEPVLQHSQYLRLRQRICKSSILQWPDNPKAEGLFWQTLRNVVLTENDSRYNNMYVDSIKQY
Outline: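 Freshly isolated human PBMC from venipuncture blood (informed consent), 10^5 cells/well, stimulated 16 h with graded concentrations of compound. Supernatants collected by centrifugation and cytokines quantified in duplicate with a multiplexed cytokine/chemokine magnetic bead array.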

Row | SMILES | EC50 [µM]
1 | CCCCNc1nc(N)nc(C)c1CCCCN | 9.26

The compounds below were run against Toll-like receptor 4 (Homo sapiens) (UniProt O00206) (assay: Agonist activity at human TLR4 expressed in HEK293 cells assessed as induction of NF-kappaB activity by secreted alkaline phosphatase reporter gene assay).
Chain of Toll-like receptor 4 (Homo sapiens) (O00206 whole entry): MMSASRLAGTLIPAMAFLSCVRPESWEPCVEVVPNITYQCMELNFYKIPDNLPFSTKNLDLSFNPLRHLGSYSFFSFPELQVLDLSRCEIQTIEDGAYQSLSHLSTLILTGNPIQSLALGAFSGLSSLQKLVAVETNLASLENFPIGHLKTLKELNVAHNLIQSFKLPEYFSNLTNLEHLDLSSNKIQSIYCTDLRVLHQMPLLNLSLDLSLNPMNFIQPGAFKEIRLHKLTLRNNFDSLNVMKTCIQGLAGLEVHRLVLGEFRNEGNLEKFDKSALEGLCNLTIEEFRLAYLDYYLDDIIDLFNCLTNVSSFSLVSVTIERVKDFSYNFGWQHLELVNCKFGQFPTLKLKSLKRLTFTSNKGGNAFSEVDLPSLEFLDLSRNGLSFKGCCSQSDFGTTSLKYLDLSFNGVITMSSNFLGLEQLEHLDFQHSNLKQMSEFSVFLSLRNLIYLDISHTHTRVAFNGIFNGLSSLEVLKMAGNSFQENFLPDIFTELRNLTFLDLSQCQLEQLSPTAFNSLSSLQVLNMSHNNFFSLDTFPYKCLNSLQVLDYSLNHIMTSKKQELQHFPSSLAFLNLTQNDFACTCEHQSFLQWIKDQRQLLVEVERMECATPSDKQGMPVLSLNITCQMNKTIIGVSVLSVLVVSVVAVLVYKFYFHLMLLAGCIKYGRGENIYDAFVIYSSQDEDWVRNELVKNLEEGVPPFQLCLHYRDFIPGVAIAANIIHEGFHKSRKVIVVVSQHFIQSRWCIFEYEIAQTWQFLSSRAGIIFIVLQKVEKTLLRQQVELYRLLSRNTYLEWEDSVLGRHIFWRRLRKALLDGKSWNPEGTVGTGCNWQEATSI
Format: cell-based
Outline: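 HEK293 reporter lines stably co-transfected with the respective human TLR and an NF-κB/AP-1-driven secreted alkaline phosphatase gene, kept in selection medium. About 10^5 cells/ml were incubated with graded concentrations of stimuli. Supernatant sAP was read spectrophotometrically at 620 nm using a chromogenic substrate in detection medium. EC50 was taken as the arithmetic mean of quadruplicate samples.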

Row | SMILES | Activity
2 | CCCCNc1nc(N)nc(C)c1I | inactive
3 | CCCCCn1c(N)nc2c(C)cccc21 | inactive
4 | CCCCNc1nc(N)nc(C)c1CCCCN | inactive
5 | CCCCNc1nc(N)nc(-c2ccccc2)c1CCCCN | inactive
6 | CCCCNc1cc(-c2ccccc2)nc(N)n1 | inactive
